The source made the active and inactive calls. No cut-off for these calls is given here.
Columns and labels:
BV-2 [1] = assay: Anti-neuroinflammatory activity in mouse BV2 cells assessed as inhibition of LPS-induced TNF-alpha production by measuring TNF-alpha level at 50 uM preincubated for 1 hr followed by LPS stimulation and measured after 24 hrs by ELISA (reference value: 100 +/- 0%); type: functional; conditions: time 25 hrs
How it was run: (§1)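 BV2 murine microglia in DMEM:F-12 (1:1) with 10% heat-inactivated FBS and penicillin/streptomycin, 5% CO2, seeded at 5 x 10^5 cells/mL in 12-well plates and attached overnight. Compound in DMSO (0.1% v/v final) added 1 h before LPS (E. coli O55:B5, 100 ng/mL) for 24 h. Medium centrifuged, then assayed by ELISA. Values are % of LPS, mean ± SEM, three experiments.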

BV-2 [2] = assay: Anti-neuroinflammatory activity in mouse BV2 cells assessed as inhibition of LPS-induced TNF-alpha production by measuring TNF-alpha level at 1 uM preincubated for 1 hr followed by LPS stimulation and measured after 24 hrs by ELISA (reference value: 100 +/- 0%); type: functional; parameters: scale not given: the % may be the effect or the level left; conditions: time 25 hrs; how it was run: as §1
Microglia [3] = assay: Anti-neuroinflammatory activity in primary mouse microglia cells assessed as reduction in LPS-induced TNF mRNA expression at 100 uM preincubated for 1 hr followed by LPS treatment for 4 hrs by qPCR analysis; type: functional, cell-based; conditions: time 5.0 hrs
How it was run: (§2)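 Primary microglia come from cortical cells of 1-2-day neonatal mice, grown in DMEM/F12 with 10% FBS and 2 mM glutamine, plus 5 ng/ml GM-CSF from day 3. Cells shaken off at day 13-14, plated at 5 x 10^5 cells/mL and attached overnight. Compound given 1 h before LPS 100 ng/mL for 2 or 4 h, then RNA extracted and qPCR run. Mean ± SEM, three experiments.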

Microglia [4] = assay: Anti-neuroinflammatory activity in primary mouse microglia cells assessed as reduction in LPS-induced IL-23p19 mRNA expression at 100 uM preincubated for 1 hr followed by LPS treatment for 2 hrs by qPCR analysis; type: functional, cell-based; conditions: time 3.0 hrs; how it was run: as §2
Microglia [5] = assay: Anti-neuroinflammatory activity in primary mouse microglia cells assessed as reduction in LPS-induced IL-12p40 mRNA expression at 100 uM preincubated for 1 hr followed by LPS treatment for 4 hrs by qPCR analysis; type: functional, cell-based; conditions: time 5.0 hrs; how it was run: as §2
Microglia [6] = assay: Anti-neuroinflammatory activity in primary mouse microglia cells assessed as reduction in LPS-induced IL-1beta mRNA expression at 100 uM preincubated for 1 hr followed by LPS treatment for 4 hrs by qPCR analysis; type: functional, cell-based; conditions: time 5.0 hrs; how it was run: as §2
Microglia [7] = assay: Anti-neuroinflammatory activity in primary mouse microglia cells assessed as reduction in LPS-induced IL-12p35 mRNA expression at 100 uM preincubated for 1 hr followed by LPS treatment for 4 hrs by qPCR analysis; type: functional, cell-based; conditions: time 5.0 hrs; how it was run: as §2
Microglia [8] = assay: Anti-neuroinflammatory activity in primary mouse microglia cells assessed as reduction in LPS-induced GM-CSF mRNA expression at 100 uM preincubated for 1 hr followed by LPS treatment for 2 hrs by qPCR analysis; type: functional, cell-based; conditions: time 3.0 hrs; how it was run: as §2
Microglia [9] = assay: Anti-neuroinflammatory activity in primary mouse microglia cells assessed as reduction in LPS-induced IL-12p40 mRNA expression at 100 uM preincubated for 1 hr followed by LPS treatment for 2 hrs by qPCR analysis; type: functional, cell-based; conditions: time 3.0 hrs; how it was run: as §2
Microglia [10] = assay: Anti-neuroinflammatory activity in primary mouse microglia cells assessed as reduction in LPS-induced IL6 mRNA expression at 100 uM preincubated for 1 hr followed by LPS treatment for 2 hrs by qPCR analysis; type: functional, cell-based; conditions: time 3.0 hrs; how it was run: as §2
Microglia [11] = assay: Anti-neuroinflammatory activity in primary mouse microglia cells assessed as reduction in LPS-induced IL-1beta mRNA expression at 100 uM preincubated for 1 hr followed by LPS treatment for 2 hrs by qPCR analysis; type: functional, cell-based; conditions: time 3.0 hrs; how it was run: as §2
BV-2 [12] = assay: Anti-neuroinflammatory activity in mouse BV2 cells assessed as inhibition of LPS-induced IL-6 production preincubated for 1 hr followed by LPS treatment and measured after 24 hrs by ELISA; type: functional, cell-based; conditions: dose 25-50 µM, time 25.0 hrs; how it was run: as §1
Microglia [13] = assay: Anti-neuroinflammatory activity in primary mouse microglia cells assessed as reduction in LPS-induced IL-23p19 mRNA expression at 100 uM preincubated for 1 hr followed by LPS treatment for 4 hrs by qPCR analysis; type: functional, cell-based; conditions: time 5.0 hrs; how it was run: as §2
BV-2 [14] = assay: Anti-neuroinflammatory activity in mouse BV2 cells assessed as inhibition of LPS-induced nitrite production preincubated for 1 hr followed by LPS treatment and measured after 24 hrs by Griess assay; type: functional, cell-based; conditions: dose 6-50 µM, time 25.0 hrs
How it was run: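 BV2 cells seeded at 5 x 10^5 cells/mL in 12-well plates and attached overnight. Compound (0.1% v/v DMSO final) given 1 h before LPS 100 ng/mL for 24 h. Medium centrifuged to remove floating cells, then nitrite read by Griess kit. Mean ± SEM from three experiments.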

Microglia [15] = assay: Anti-neuroinflammatory activity in primary mouse microglia cells assessed as reduction in LPS-induced GM-CSF mRNA expression at 100 uM preincubated for 1 hr followed by LPS treatment for 4 hrs by qPCR analysis; type: functional, cell-based; conditions: time 5.0 hrs; how it was run: as §2
Microglia [16] = assay: Anti-neuroinflammatory activity in primary mouse microglia cells assessed as reduction in LPS-induced TNF mRNA expression at 100 uM preincubated for 1 hr followed by LPS treatment for 2 hrs by qPCR analysis; type: functional, cell-based; conditions: time 3.0 hrs; how it was run: as §2
BV-2 [17] = assay: Anti-neuroinflammatory activity in mouse BV2 cells assessed as inhibition of LPS-induced TNF-alpha production preincubated for 1 hr followed by LPS treatment and measured after 24 hrs by ELISA; type: functional, cell-based; conditions: dose 12-50 µM, time 25.0 hrs; how it was run: as §1
Microglia [18] = assay: Anti-neuroinflammatory activity in primary mouse microglia cells assessed as reduction in LPS-induced IL6 mRNA expression at 100 uM preincubated for 1 hr followed by LPS treatment for 4 hrs by qPCR analysis; type: functional, cell-based; conditions: time 5.0 hrs; how it was run: as §2
Microglia [19] = assay: Anti-neuroinflammatory activity in primary mouse microglia cells assessed as reduction in LPS-induced IL-12p35 mRNA expression at 100 uM preincubated for 1 hr followed by LPS treatment for 2 hrs by qPCR analysis; type: functional, cell-based; conditions: time 3.0 hrs; how it was run: as §2

| Compound | TNF-alpha level (% of LPS control) (BV-2 [1]) | also measured |
| --- | --- | --- |
| FC(F)(F)c1ccc(CN2CCc3cc4c(cc3C2)OCO4)cc1 | 102% |  |
| COc1ccc(CN2CCc3cc4c(cc3C2)OCO4)cc1 | 88% |  |
| COc1cccc(OC)c1CN1CCc2ccccc2C1 | 78% |  |
| COc1ccccc1CN1CCc2cc3c(cc2C1)OCO3 | 78% |  |
| COc1cccc(CN2CCc3ccccc3C2)c1OC | 95% |  |
| COc1ccc2cc3[n+](cc2c1OC)CCc1cc2c(cc1-3)OCO2.[Cl-] [BERBERINE CHLORIDE] |  | Activity (BV-2 [2]): 25% |
| COc1cccc(CN2CCc3cc4c(cc3C2)OCO4)c1 | 78% |  |
| COc1cc(CN2CCc3cc4c(cc3C2)OCO4)cc(OC)c1 | 89% |  |
| COc1ccc(CC2c3cc4c(cc3CC[N+]2(C)C)OCO4)cc1OC.[I-] (centres undefined) | 97% |  |
| COc1ccc(CC2c3cc4c(cc3CCN2C)OCO4)cc1OC (centres undefined) | 77% |  |
| COc1ccc(CC2NCCc3cc4c(cc32)OCO4)cc1OC (centres undefined) | 77% |  |
| COc1ccc2c(c1)CN(Cc1c(OC)cccc1OC)CC2 | 82% |  |
| COc1ccc2c(c1)CCN(Cc1c(OC)cccc1OC)C2 | 64% |  |
| COc1cccc(CN2CCc3cc4c(cc3C2)OCO4)c1OC | 61% |  |
| COc1ccc2c(c1OC)C[N+]1(Cc3ccccc3)CCc3cc4c(cc3C1C2)OCO4.[Br-] (centres undefined) | 22% |  |
| COc1cccc(OC)c1C(=O)N1CCc2cc3c(cc2C1)OCO3 | 73% |  |
| COc1ccc(CN2CCc3cc4c(cc3C2)OCO4)c(OC)c1 | 103% |  |
| COc1ccc2c(c1OC)CN1CCc3cc4c(cc3C1C2)OCO4 (centres undefined) [TETRAHYDROBERBERINE] | 45% |  |
| Clc1cccc(Cl)c1CN1CCc2cc3c(cc2C1)OCO3 | 107% |  |
| Cc1cccc(C)c1CN1CCc2cc3c(cc2C1)OCO3 | 101% |  |
| COc1cccc(OC)c1CN1CCc2cc3c(cc2C1)OCO3 | 39% | Activity (Microglia [3]): inactive; Activity (Microglia [4]): Active; Activity (Microglia [5]): inactive; Activity (Microglia [6]): Active; Activity (Microglia [7]): Active; Activity (Microglia [8]): Active; Activity (Microglia [9]): inactive; Activity (Microglia [10]): Active; Activity (Microglia [11]): Active; Activity (BV-2 [12]): Dose-dependent effect; Activity (Microglia [13]): Active; Activity (BV-2 [14]): Dose-dependent effect; Activity (Microglia [15]): Active; Activity (Microglia [16]): inactive; Activity (BV-2 [17]): Dose-dependent effect; Activity (Microglia [18]): Active; Activity (Microglia [19]): Active |
| c1ccc(CN2CCc3cc4c(cc3C2)OCO4)cc1 | 90% |  |

Reference: ChEMBL document CHEMBL4715828, “Identification of N-benzyltetrahydroisoquinolines as novel anti-neuroinflammatory agents” (2018)
